From ChEMBL document CHEMBL1122887, “Structure-activity studies on the N-terminal region of growth hormone releasing factor” (1985)
Calls of active or inactive are those of the source.

Tests used:
Rattus norvegicus [1] = assay: Effect on plasma growth hormone in anesthetized rat at a dose of 5 ug/100 g of body weight; format: functional
How it was run: (§1)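 Male Charles River rats (175–350 g) anesthetized with sodium pentobarbital (6 mg/100 g body wt); 30 min later, 6–9 per group received a single subcutaneous 0.5-mL injection of saline, GRF(1-29)NH₂ reference, or one of two analogue doses. Jugular vein blood was drawn 15 min post-injection, and plasma GH was measured by radioimmunoassay, reported as ng/mL ± SE.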

Rattus norvegicus [2] = assay: Effect on plasma growth hormone in anesthetized rat at a dose of 10 ug/100 g of body weight; format: functional; how it was run: as §1
Rattus norvegicus [3] = assay: Percent growth hormone releasing activity in anesthetized rat relative to hpGRF (1-29)NH2; Not active; format: functional, organism-based
How it was run: (§2)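 In pentobarbital-anesthetized male Charles River rats (6–9/group), two subcutaneous analogue doses and GRF(1-29)NH₂ reference doses were given. Plasma GH was measured by radioimmunoassay in jugular blood taken 15 min post-injection. Relative potency with 95% confidence limits came from a four-point assay design by Pugsley's method. Not active means no activity at the doses tested.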

Rattus norvegicus [4] = assay: Percent growth hormone releasing activity in anesthetized rat relative to hpGRF (1-29)NH2; format: functional; how it was run: as §2
Rattus norvegicus [5] = assay: Effect on plasma growth hormone in anesthetized rat at a dose of 25 ug/100 g of body weight; format: functional; how it was run: as §1

SMILES | Activity (Rattus norvegicus [1]) | Activity (Rattus norvegicus [3]) | Activity (Rattus norvegicus [4]) | Activity (Rattus norvegicus [5]) | other results
CC[C@H](C)[C@H](NC(=O)[C@H](C)NC(=O)[C@H](CC(=O)O)NC(=O)[C@@H](Cc1ccccc1)NC(=O)[C@H](Cc1ccc(O)cc1)NC(C)=O)C(=O)N[C@@H](Cc1ccccc1)C(=O)N[C@H](C(=O)N[C@@H](CC(N)=O)C(=O)N[C@@H](CO)C(=O)N[C@@H](Cc1ccc(O)cc1)C(=O)N[C@@H](CCCN=C(N)N)C(=O)N[C@@H](CCCCN)C(=O)N[C@H](C(=O)N[C@@H](CC(C)C)C(=O)NCC(=O)N[C@@H](CCC(N)=O)C(=O)N[C@@H](CC(C)C)C(=O)N[C@@H](CO)C(=O)N[C@@H](C)C(=O)N[C@@H](CCCN=C(N)N)C(=O)N[C@@H](CCCCN)C(=O)N[C@@H](CC(C)C)C(=O)N[C@@H](CC(C)C)C(=O)N[C@@H](CCC(N)=O)C(=O)N[C@@H](CC(=O)O)C(=O)N[C@H](C(=O)N[C@@H](CCSC)C(=O)N[C@@H](CO)C(=O)N[C@@H](CCCN=C(N)N)C(N)=O)[C@@H](C)CC)C(C)C)[C@@H](C)O | 475 ng/mL | inactive |  |  | Activity (Rattus norvegicus [2]): 422 ng/mL
CC[C@H](C)[C@H](NC(=O)[C@H](C)NC(=O)[C@H](CC(=O)O)NC(=O)[C@@H](C)NC(=O)[C@@H](N)Cc1ccc(O)cc1)C(=O)N[C@@H](Cc1ccccc1)C(=O)N[C@H](C(=O)N[C@@H](CC(N)=O)C(=O)N[C@@H](CO)C(=O)N[C@@H](Cc1ccc(O)cc1)C(=O)N[C@@H](CCCN=C(N)N)C(=O)N[C@@H](CCCCN)C(=O)N[C@H](C(=O)N[C@@H](CC(C)C)C(=O)NCC(=O)N[C@@H](CCC(N)=O)C(=O)N[C@@H](CC(C)C)C(=O)N[C@@H](CO)C(=O)N[C@@H](C)C(=O)N[C@@H](CCCN=C(N)N)C(=O)N[C@@H](CCCCN)C(=O)N[C@@H](CC(C)C)C(=O)N[C@@H](CC(C)C)C(=O)N[C@@H](CCC(N)=O)C(=O)N[C@@H](CC(=O)O)C(=O)N[C@H](C(=O)N[C@@H](CCSC)C(=O)N[C@@H](CO)C(=O)N[C@@H](CCCN=C(N)N)C(N)=O)[C@@H](C)CC)C(C)C)[C@@H](C)O |  |  | 5146% |  | 
CC[C@H](C)[C@H](NC(=O)[C@H](C)NC(=O)[C@H](CC(=O)O)NC(=O)[C@H](C)NC(=O)[C@H](Cc1ccc(O)cc1)NC(C)=O)C(=O)N[C@@H](Cc1ccccc1)C(=O)N[C@H](C(=O)N[C@@H](CC(N)=O)C(=O)N[C@@H](CO)C(=O)N[C@@H](Cc1ccc(O)cc1)C(=O)N[C@@H](CCCN=C(N)N)C(=O)N[C@@H](CCCCN)C(=O)N[C@H](C(=O)N[C@@H](CC(C)C)C(=O)NCC(=O)N[C@@H](CCC(N)=O)C(=O)N[C@@H](CC(C)C)C(=O)N[C@@H](CO)C(=O)N[C@@H](C)C(=O)N[C@@H](CCCN=C(N)N)C(=O)N[C@@H](CCCCN)C(=O)N[C@@H](CC(C)C)C(=O)N[C@@H](CC(C)C)C(=O)N[C@@H](CCC(N)=O)C(=O)N[C@@H](CC(=O)O)C(=O)N[C@H](C(=O)N[C@@H](CCSC)C(=O)N[C@@H](CO)C(=O)N[C@@H](CCCN=C(N)N)C(N)=O)[C@@H](C)CC)C(C)C)[C@@H](C)O |  |  | 1224% |  | 
CC[C@H](C)[C@H](NC(=O)[C@H](C)NC(=O)[C@H](CC(=O)O)NC(=O)[C@@H](C)NC(=O)[C@@H](Cc1ccc(O)cc1)NC(C)=O)C(=O)N[C@@H](Cc1ccccc1)C(=O)N[C@H](C(=O)N[C@@H](CC(N)=O)C(=O)N[C@@H](CO)C(=O)N[C@@H](Cc1ccc(O)cc1)C(=O)N[C@@H](CCCN=C(N)N)C(=O)N[C@@H](CCCCN)C(=O)N[C@H](C(=O)N[C@@H](CC(C)C)C(=O)NCC(=O)N[C@@H](CCC(N)=O)C(=O)N[C@@H](CC(C)C)C(=O)N[C@@H](CO)C(=O)N[C@@H](C)C(=O)N[C@@H](CCCN=C(N)N)C(=O)N[C@@H](CCCCN)C(=O)N[C@@H](CC(C)C)C(=O)N[C@@H](CC(C)C)C(=O)N[C@@H](CCC(N)=O)C(=O)N[C@@H](CC(=O)O)C(=O)N[C@H](C(=O)N[C@@H](CCSC)C(=O)N[C@@H](CO)C(=O)N[C@@H](CCCN=C(N)N)C(N)=O)[C@@H](C)CC)C(C)C)[C@@H](C)O (stereo in doubt; 1) |  |  | 993% |  | 
CC[C@H](C)[C@H](NC(=O)[C@H](C)NC(=O)[C@H](CC(=O)O)NC(=O)[C@@H](C)NC(=O)[C@@H](Cc1ccc(O)cc1)NC(C)=O)C(=O)N[C@@H](Cc1ccccc1)C(=O)N[C@H](C(=O)N[C@@H](CC(N)=O)C(=O)N[C@@H](CO)C(=O)N[C@@H](Cc1ccc(O)cc1)C(=O)N[C@@H](CCCN=C(N)N)C(=O)N[C@@H](CCCCN)C(=O)N[C@H](C(=O)N[C@@H](CC(C)C)C(=O)NCC(=O)N[C@@H](CCC(N)=O)C(=O)N[C@@H](CC(C)C)C(=O)N[C@@H](CO)C(=O)N[C@@H](C)C(=O)N[C@@H](CCCN=C(N)N)C(=O)N[C@@H](CCCCN)C(=O)N[C@@H](CC(C)C)C(=O)N[C@@H](CC(C)C)C(=O)N[C@@H](CCC(N)=O)C(=O)N[C@@H](CC(=O)O)C(=O)N[C@H](C(=O)N[C@@H](CCSC)C(=O)N[C@@H](CO)C(=O)N[C@@H](CCCN=C(N)N)C(N)=O)[C@@H](C)CC)C(C)C)[C@@H](C)O (stereo in doubt; 3) |  |  | 670% |  | 
CC[C@H](C)[C@H](NC(=O)[C@H](C)NC(=O)[C@H](CC(=O)O)NC(=O)[C@@H](C)NC(=O)[C@@H](Cc1ccc(O)cc1)NC(C)=O)C(=O)N[C@@H](Cc1ccccc1)C(=O)N[C@H](C(=O)N[C@@H](CC(N)=O)C(=O)N[C@@H](CO)C(=O)N[C@@H](Cc1ccc(O)cc1)C(=O)N[C@@H](CCCN=C(N)N)C(=O)N[C@@H](CCCCN)C(=O)N[C@H](C(=O)N[C@@H](CC(C)C)C(=O)NCC(=O)N[C@@H](CCC(N)=O)C(=O)N[C@@H](CC(C)C)C(=O)N[C@@H](CO)C(=O)N[C@@H](C)C(=O)N[C@@H](CCCN=C(N)N)C(=O)N[C@@H](CCCCN)C(=O)N[C@@H](CC(C)C)C(=O)N[C@@H](CC(C)C)C(=O)N[C@@H](CCC(N)=O)C(=O)N[C@@H](CC(=O)O)C(=O)N[C@H](C(=O)N[C@@H](CCSC)C(=O)N[C@@H](CO)C(=O)N[C@@H](CCCN=C(N)N)C(N)=O)[C@@H](C)CC)C(C)C)[C@@H](C)O (stereo in doubt; 4) | 805 ng/mL |  | 110% | 2234 ng/mL | 
CC[C@H](C)[C@H](NC(=O)[C@H](C)NC(=O)[C@H](CC(=O)O)NC(=O)[C@@H](C)NC(=O)[C@@H](Cc1ccc(O)cc1)NC(C)=O)C(=O)N[C@@H](Cc1ccccc1)C(=O)N[C@H](C(=O)N[C@@H](CC(N)=O)C(=O)N[C@@H](CO)C(=O)N[C@@H](Cc1ccc(O)cc1)C(=O)N[C@@H](CCCN=C(N)N)C(=O)N[C@@H](CCCCN)C(=O)N[C@H](C(=O)N[C@@H](CC(C)C)C(=O)NCC(=O)N[C@@H](CCC(N)=O)C(=O)N[C@@H](CC(C)C)C(=O)N[C@@H](CO)C(=O)N[C@@H](C)C(=O)N[C@@H](CCCN=C(N)N)C(=O)N[C@@H](CCCCN)C(=O)N[C@@H](CC(C)C)C(=O)N[C@@H](CC(C)C)C(=O)N[C@@H](CCC(N)=O)C(=O)N[C@@H](CC(=O)O)C(=O)N[C@H](C(=O)N[C@@H](CCSC)C(=O)N[C@@H](CO)C(=O)N[C@@H](CCCN=C(N)N)C(N)=O)[C@@H](C)CC)C(C)C)[C@@H](C)O (stereo in doubt; 6) [listing 1 of 2 here] | 324 ng/mL |  |  | 374 ng/mL | 
CC[C@H](C)[C@H](NC(=O)[C@H](C)NC(=O)[C@H](CC(=O)O)NC(=O)[C@@H](C)NC(=O)[C@@H](Cc1ccc(O)cc1)NC(C)=O)C(=O)N[C@@H](Cc1ccccc1)C(=O)N[C@H](C(=O)N[C@@H](CC(N)=O)C(=O)N[C@@H](CO)C(=O)N[C@@H](Cc1ccc(O)cc1)C(=O)N[C@@H](CCCN=C(N)N)C(=O)N[C@@H](CCCCN)C(=O)N[C@H](C(=O)N[C@@H](CC(C)C)C(=O)NCC(=O)N[C@@H](CCC(N)=O)C(=O)N[C@@H](CC(C)C)C(=O)N[C@@H](CO)C(=O)N[C@@H](C)C(=O)N[C@@H](CCCN=C(N)N)C(=O)N[C@@H](CCCCN)C(=O)N[C@@H](CC(C)C)C(=O)N[C@@H](CC(C)C)C(=O)N[C@@H](CCC(N)=O)C(=O)N[C@@H](CC(=O)O)C(=O)N[C@H](C(=O)N[C@@H](CCSC)C(=O)N[C@@H](CO)C(=O)N[C@@H](CCCN=C(N)N)C(N)=O)[C@@H](C)CC)C(C)C)[C@@H](C)O (stereo in doubt; 6) [listing 2 of 2 here] |  | inactive |  |  | 
CC[C@H](C)[C@H](NC(=O)[C@H](C)NC(=O)[C@H](CC(=O)O)NC(=O)[C@@H](C)NC(=O)[C@@H](Cc1ccc(O)cc1)NC(C)=O)C(=O)N[C@@H](Cc1ccccc1)C(=O)N[C@H](C(=O)N[C@@H](CC(N)=O)C(=O)N[C@@H](CO)C(=O)N[C@@H](Cc1ccc(O)cc1)C(=O)N[C@@H](CCCN=C(N)N)C(=O)N[C@@H](CCCCN)C(=O)N[C@H](C(=O)N[C@@H](CC(C)C)C(=O)NCC(=O)N[C@@H](CCC(N)=O)C(=O)N[C@@H](CC(C)C)C(=O)N[C@@H](CO)C(=O)N[C@@H](C)C(=O)N[C@@H](CCCN=C(N)N)C(=O)N[C@@H](CCCCN)C(=O)N[C@@H](CC(C)C)C(=O)N[C@@H](CC(C)C)C(=O)N[C@@H](CCC(N)=O)C(=O)N[C@@H](CC(=O)O)C(=O)N[C@H](C(=O)N[C@@H](CCSC)C(=O)N[C@@H](CO)C(=O)N[C@@H](CCCN=C(N)N)C(N)=O)[C@@H](C)CC)C(C)C)[C@@H](C)O (stereo in doubt; 7) [listing 1 of 2 here] | 213 ng/mL |  |  | 328 ng/mL | 
CC[C@H](C)[C@H](NC(=O)[C@H](C)NC(=O)[C@H](CC(=O)O)NC(=O)[C@@H](C)NC(=O)[C@@H](Cc1ccc(O)cc1)NC(C)=O)C(=O)N[C@@H](Cc1ccccc1)C(=O)N[C@H](C(=O)N[C@@H](CC(N)=O)C(=O)N[C@@H](CO)C(=O)N[C@@H](Cc1ccc(O)cc1)C(=O)N[C@@H](CCCN=C(N)N)C(=O)N[C@@H](CCCCN)C(=O)N[C@H](C(=O)N[C@@H](CC(C)C)C(=O)NCC(=O)N[C@@H](CCC(N)=O)C(=O)N[C@@H](CC(C)C)C(=O)N[C@@H](CO)C(=O)N[C@@H](C)C(=O)N[C@@H](CCCN=C(N)N)C(=O)N[C@@H](CCCCN)C(=O)N[C@@H](CC(C)C)C(=O)N[C@@H](CC(C)C)C(=O)N[C@@H](CCC(N)=O)C(=O)N[C@@H](CC(=O)O)C(=O)N[C@H](C(=O)N[C@@H](CCSC)C(=O)N[C@@H](CO)C(=O)N[C@@H](CCCN=C(N)N)C(N)=O)[C@@H](C)CC)C(C)C)[C@@H](C)O (stereo in doubt; 7) [listing 2 of 2 here] |  | inactive |  |  | 
